Measured values: ChEMBL document CHEMBL1153560, “In vitro activities of doripenem and six comparator drugs against 423 aerobic and anaerobic bacterial isolates from infected diabetic foot wounds” (2008)
In brackets after ≈: the same amount, converted by molar mass.

How the values were obtained:
Type in all cases: functional
[1] = tested on: Bacteroides caccae; assay: Antibacterial activity against Bacteroides caccae isolated from patient with diabetic foot infection after 44 to 48 hrs by agar dilution method
Summary of the method: (§1)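 CLSI M11-A7 agar dilution: serial twofold drug dilutions made on the test day and added to molten agar. Spots of 10^5 CFU were applied by replicator, with drug-free control plates inoculated before and after each set. Incubation was 44 to 48 h at 37°C in an anaerobic chamber. MIC was the lowest concentration giving no growth or a marked change in growth versus controls.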

[2] = tested on: Finegoldia magna; assay: Antibacterial activity against Finegoldia magna isolated from patient with diabetic foot infection after 44 to 48 hrs by agar dilution method; summary of the method: as §1
[3] = tested on: Parabacteroides merdae; assay: Antibacterial activity against Parabacteroides merdae isolated from patient with diabetic foot infection assessed as percent resistant isolates after 44 to 48 hrs by agar dilution method
Summary of the method: (§2)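 Agar dilution per CLSI M11-A7. Twofold drug dilutions made on the test day and added to molten agar. Replicator-applied inoculum of 10^5 CFU/spot. Drug-free control plates inoculated before and after each drug set. Incubation at 37°C for 44 to 48 h, anaerobic chamber. MIC taken as the lowest concentration giving no growth or a marked change in growth versus controls.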

[4] = tested on: Parvimonas micra; assay: Antibacterial activity against Peptostreptococcus micros isolated from patient with diabetic foot infection after 44 to 48 hrs by agar dilution method; summary of the method: as §1
[5] = tested on: Anaerococcus tetradius; assay: Antibacterial activity against Anaerococcus tetradius isolated from patient with diabetic foot infection after 44 to 48 hrs by agar dilution method; summary of the method: as §1
[6] = tested on: Bacteroides fragilis; assay: Antibacterial activity against Bacteroides fragilis isolated from patient with diabetic foot infection assessed as percent resistant isolates after 44 to 48 hrs by agar dilution method; summary of the method: as §2
[7] = tested on: Lacrimispora sphenoides; assay: Antibacterial activity against Clostridium sphenoides isolated from patient with diabetic foot infection assessed as percent resistant isolates after 44 to 48 hrs by agar dilution method; summary of the method: as §2
[8] = tested on: Cutibacterium acnes; assay: Antibacterial activity against Propionibacterium acnes isolated from patient with diabetic foot infection after 44 to 48 hrs by agar dilution method; summary of the method: as §1
[9] = tested on: Peptostreptococcus anaerobius; assay: Antibacterial activity against Peptostreptococcus anaerobius isolated from patient with diabetic foot infection after 44 to 48 hrs by agar dilution method; summary of the method: as §1
[10] = tested on: [Clostridium] innocuum; assay: Antibacterial activity against Clostridium innocuum isolated from patient with diabetic foot infection after 44 to 48 hrs by agar dilution method; summary of the method: as §1
[11] = tested on: Lacrimispora sphenoides; assay: Antibacterial activity against Clostridium sphenoides isolated from patient with diabetic foot infection after 44 to 48 hrs by agar dilution method; summary of the method: as §1
[12] = tested on: Anaerococcus prevotii; assay: Antibacterial activity against Anaerococcus prevotii isolated from patient with diabetic foot infection assessed as percent resistant isolates after 44 to 48 hrs by agar dilution method; summary of the method: as §2
[13] = tested on: Anaerococcus vaginalis; assay: Antibacterial activity against Anaerococcus vaginalis isolated from patient with diabetic foot infection after 44 to 48 hrs by agar dilution method; summary of the method: as §1
[14] = tested on: Cutibacterium acnes; assay: Antibacterial activity against Propionibacterium acnes isolated from patient with diabetic foot infection assessed as percent resistant isolates after 44 to 48 hrs by agar dilution method; summary of the method: as §2
[15] = tested on: Bacteroides thetaiotaomicron; assay: Antibacterial activity against Bacteroides thetaiotaomicron isolated from patient with diabetic foot infection assessed as percent resistant isolates after 44 to 48 hrs by agar dilution method; summary of the method: as §2
[16] = tested on: Bacteroides uniformis; assay: Antibacterial activity against Bacteroides uniformis isolated from patient with diabetic foot infection after 44 to 48 hrs by agar dilution method; summary of the method: as §1
[17] = tested on: Porphyromonas asaccharolytica; assay: Antibacterial activity against Porphyromonas asaccharolyticus isolated from patient with diabetic foot infection after 44 to 48 hrs by agar dilution method; summary of the method: as §1
[18] = tested on: Clostridium perfringens; assay: Antibacterial activity against Clostridium perfringens isolated from patient with diabetic foot infection after 44 to 48 hrs by agar dilution method; summary of the method: as §2
[19] = tested on: Peptoniphilus asaccharolyticus; assay: Antibacterial activity against Peptoniphilus asaccharolyticus isolated from patient with diabetic foot infection after 44 to 48 hrs by agar dilution method; summary of the method: as §1
[20] = tested on: Prevotella bivia; assay: Antibacterial activity against Prevotella bivia isolated from patient with diabetic foot infection after 44 to 48 hrs by agar dilution method; summary of the method: as §1
[21] = tested on: Peptostreptococcus anaerobius; assay: Antibacterial activity against Peptostreptococcus anaerobius isolated from patient with diabetic foot infection assessed as percent resistant isolates after 44 to 48 hrs by agar dilution method; summary of the method: as §2
[22] = tested on: Porphyromonas somerae; assay: Antibacterial activity against Porphyromonas somerae isolated from patient with diabetic foot infection after 44 to 48 hrs by agar dilution method; summary of the method: as §1
[23] = tested on: Porphyromonas somerae; assay: Antibacterial activity against Porphyromonas somerae isolated from patient with diabetic foot infection assessed as percent resistant isolates after 44 to 48 hrs by agar dilution method; summary of the method: as §2
[24] = tested on: Porphyromonas asaccharolytica; assay: Antibacterial activity against Porphyromonas asaccharolyticus isolated from patient with diabetic foot infection assessed as percent resistant isolates after 44 to 48 hrs by agar dilution method; summary of the method: as §2
[25] = tested on: Anaerococcus vaginalis; assay: Antibacterial activity against Anaerococcus vaginalis isolated from patient with diabetic foot infection assessed as percent resistant isolates after 44 to 48 hrs by agar dilution method; summary of the method: as §2
[26] = tested on: Parvimonas micra; assay: Antibacterial activity against Peptostreptococcus micros isolated from patient with diabetic foot infection assessed as percent resistant isolates after 44 to 48 hrs by agar dilution method; summary of the method: as §2
[27] = tested on: Prevotella bivia; assay: Antibacterial activity against Prevotella bivia isolated from patient with diabetic foot infection assessed as percent resistant isolates after 44 to 48 hrs by agar dilution method; summary of the method: as §2
[28] = tested on: Phocaeicola vulgatus; assay: Antibacterial activity against Bacteroides vulgatus isolated from patient with diabetic foot infection after 44 to 48 hrs by agar dilution method; summary of the method: as §1
[29] = tested on: Bacteroides uniformis; assay: Antibacterial activity against Bacteroides uniformis isolated from patient with diabetic foot infection assessed as percent resistant isolates after 44 to 48 hrs by agar dilution method; summary of the method: as §2
[30] = tested on: Bacteroides ovatus; assay: Antibacterial activity against Bacteroides ovatus isolated from patient with diabetic foot infection after 44 to 48 hrs by agar dilution method; summary of the method: as §1
[31] = tested on: Anaerocolumna aminovalerica; assay: Antibacterial activity against Clostridium aminovalericum isolated from patient with diabetic foot infection assessed as percent resistant isolates after 44 to 48 hrs by agar dilution method; summary of the method: as §2
[32] = tested on: Bacteroides fragilis; assay: Antibacterial activity against Bacteroides fragilis isolated from patient with diabetic foot infection after 44 to 48 hrs by agar dilution method; summary of the method: as §1
[33] = tested on: Clostridium cadaveris; assay: Antibacterial activity against Clostridium cadaveris isolated from patient with diabetic foot infection after 44 to 48 hrs by agar dilution method; summary of the method: as §1
[34] = tested on: Anaerocolumna aminovalerica; assay: Antibacterial activity against Clostridium aminovalericum isolated from patient with diabetic foot infection after 44 to 48 hrs by agar dilution method; summary of the method: as §1
[35] = tested on: Peptoniphilus asaccharolyticus; assay: Antibacterial activity against Peptoniphilus asaccharolyticus isolated from patient with diabetic foot infection assessed as percent resistant isolates after 44 to 48 hrs by agar dilution method; summary of the method: as §2
[36] = tested on: Anaerococcus prevotii; assay: Antibacterial activity against Anaerococcus prevotii isolated from patient with diabetic foot infection after 44 to 48 hrs by agar dilution method; summary of the method: as §1
[37] = tested on: Bacteroides caccae; assay: Antibacterial activity against Bacteroides caccae isolated from patient with diabetic foot infection assessed as percent resistant isolates after 44 to 48 hrs by agar dilution method; summary of the method: as §2

## C[C@@H](O)[C@H]1C(=O)N2C(C(=O)O)=C(S[C@@H]3CN[C@H](C(=O)Nc4cccc(C(=O)O)c4)C3)[C@H](C)[C@H]12 [ERTAPENEM]
[1]
  MIC50: 1 mg/L (≈ 2.1 µM)
  MIC90: 2 mg/L (≈ 4.21 µM)
[2]
  MIC50: 0.06 mg/L (≈ 0.126 µM)
  MIC90: 0.125 mg/L (≈ 0.263 µM)
[3]
  Activity: 0%
[4]
  MIC50: 0.25 mg/L (≈ 0.526 µM)
  MIC90: 0.5 mg/L (≈ 1.05 µM)
[5]
  MIC50: 0.125 mg/L (≈ 0.263 µM)
  MIC90: 0.25 mg/L (≈ 0.526 µM)
[6]
  Activity: 0%
[7]
  Activity: 0%
[8]
  MIC50: 0.125 mg/L (≈ 0.263 µM)
  MIC90: 0.25 mg/L (≈ 0.526 µM)
[9]
  MIC50: 0.25 mg/L (≈ 0.526 µM)
  MIC90: 0.5 mg/L (≈ 1.05 µM)
[10]
  MIC50: 0.25 mg/L (≈ 0.526 µM)
  MIC90: 2 mg/L (≈ 4.21 µM)
[11]
  MIC50: 0.25 mg/L (≈ 0.526 µM)
  MIC90: 2 mg/L (≈ 4.21 µM)
[12]
  Activity: 0%
[13]
  MIC50: 0.125 mg/L (≈ 0.263 µM)
  MIC90: 0.25 mg/L (≈ 0.526 µM)
[14]
  Activity: 0%
[15]
  Activity: 0%
[16]
  MIC50: 1 mg/L (≈ 2.1 µM)
  MIC90: 2 mg/L (≈ 4.21 µM)
[17]
  MIC50: ≤ 0.015 mg/L
  MIC90: 0.06 mg/L (≈ 0.126 µM)
[18]
  MIC50: 0.06 mg/L (≈ 0.126 µM)
  MIC90: 0.125 mg/L (≈ 0.263 µM)
[19]
  MIC50: ≤ 0.015 mg/L
  MIC90: 0.25 mg/L (≈ 0.526 µM)
[20]
  MIC50: 0.25 mg/L (≈ 0.526 µM)
  MIC90: 0.5 mg/L (≈ 1.05 µM)
[21]
  Activity: 0%
[22]
  MIC50: ≤ 0.015 mg/L
  MIC90: 0.06 mg/L (≈ 0.126 µM)
[23]
  Activity: 0%
[24]
  Activity: 0%
[25]
  Activity: 0%
[26]
  Activity: 0%
[27]
  Activity: 0%
[28]
  MIC50: 1 mg/L (≈ 2.1 µM)
  MIC90: 2 mg/L (≈ 4.21 µM)
[29]
  Activity: 0%
[30]
  MIC50: 1 mg/L (≈ 2.1 µM)
  MIC90: 2 mg/L (≈ 4.21 µM)
[31]
  Activity: 0%
[32]
  MIC50: 0.25 mg/L (≈ 0.526 µM)
  MIC90: 1 mg/L (≈ 2.1 µM)
[33]
  MIC50: 0.25 mg/L (≈ 0.526 µM)
  MIC90: 2 mg/L (≈ 4.21 µM)
[34]
  MIC50: 0.25 mg/L (≈ 0.526 µM)
  MIC90: 2 mg/L (≈ 4.21 µM)
[35]
  Activity: 0%
[36]
  MIC50: 0.125 mg/L (≈ 0.263 µM)
  MIC90: 0.25 mg/L (≈ 0.526 µM)
[37]
  Activity: 0%
